Measured values reported in PMC4347663 (Journal of medicinal chemistry, 2013).
Where a name gives a salt, the structure may show the parent alone.

Columns and labels:
REV-ERBα = molecular target: T1, REV-ERBα (Homo sapiens, UniProt P20393); assay: REV-ERBα NCOR FRET assay; type: biochemical; settings: purified REV-ERBα protein, in vitro
T1 sequence (P20393 1-614): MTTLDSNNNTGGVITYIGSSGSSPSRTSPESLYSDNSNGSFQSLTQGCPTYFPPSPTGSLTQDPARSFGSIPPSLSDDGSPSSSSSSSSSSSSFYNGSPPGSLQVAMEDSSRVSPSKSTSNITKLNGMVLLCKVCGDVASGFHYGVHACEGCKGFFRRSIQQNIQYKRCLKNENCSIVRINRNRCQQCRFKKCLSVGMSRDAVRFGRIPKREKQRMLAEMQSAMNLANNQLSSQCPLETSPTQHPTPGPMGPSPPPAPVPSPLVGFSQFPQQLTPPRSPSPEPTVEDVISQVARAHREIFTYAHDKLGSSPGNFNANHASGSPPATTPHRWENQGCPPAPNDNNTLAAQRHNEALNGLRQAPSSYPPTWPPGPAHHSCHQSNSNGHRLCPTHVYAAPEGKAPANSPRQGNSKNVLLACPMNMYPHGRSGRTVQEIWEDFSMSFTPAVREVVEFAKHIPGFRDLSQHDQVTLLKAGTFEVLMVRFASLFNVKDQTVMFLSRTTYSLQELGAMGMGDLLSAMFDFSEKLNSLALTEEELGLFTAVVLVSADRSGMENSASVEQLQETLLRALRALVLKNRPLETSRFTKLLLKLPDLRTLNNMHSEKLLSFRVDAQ

[1] = test system: BMAL1 expression (Bmal-promoter luciferase) in U2OS cells; assay: BMAL reporter gene assay in synchronized U2OS cells; type: cell-based, human; settings: for BMAL1 Phase Delay: delay of peak of second cycle, 20 μM treated cells relative to DMSO treated cells; for inhibition at 20 µM: Homo sapiens, U2OS, 40 h, read-out: BMAL1 Supp.
IL-6 = assay: LPS-stimulated IL-6 expression in THP-1 cells; type: cell-based, human; settings: six hours; for IL-6 transcript expression: 10 μM compound, LPS 10 μg/mL; for IL-6 secretion / expression: 1 μM compound, LPS 10 mcg/mL
Summary of the method: (§1)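 THP-1 cells kept at 3×105 to 8×10^5 cells/mL in RPMI1640 with 10% FBS. Cells were stimulated with LPS 10 μg/mL alongside DMSO or test compound at 10 μM, or at 1 μM in triplicate. After 6 h, cells were lysed and RNA was analysed by RT-qPCR with TATA box binding protein as housekeeping gene. Groups were compared by one-way ANOVA with Dunnett's post-hoc test.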

ABCA1 = ABCA1 expression in THP-1 cells; type: cell-based, human; settings: six hours; for ABCA1 transcript expression: 10 μM compound, LPS 10 μg/mL; for ABCA1 levels: 1 μM compound, LPS 10 mcg/mL
Summary of the method: as §1

LXRα = molecular target: T2, LXRα (Homo sapiens, UniProt Q13133); assay: LXRα radio ligand displacement binding; settings: for LXRα Fold Sel.: selectivity for REV-ERBα over LXRα
T2 sequence (Q13133 1-447): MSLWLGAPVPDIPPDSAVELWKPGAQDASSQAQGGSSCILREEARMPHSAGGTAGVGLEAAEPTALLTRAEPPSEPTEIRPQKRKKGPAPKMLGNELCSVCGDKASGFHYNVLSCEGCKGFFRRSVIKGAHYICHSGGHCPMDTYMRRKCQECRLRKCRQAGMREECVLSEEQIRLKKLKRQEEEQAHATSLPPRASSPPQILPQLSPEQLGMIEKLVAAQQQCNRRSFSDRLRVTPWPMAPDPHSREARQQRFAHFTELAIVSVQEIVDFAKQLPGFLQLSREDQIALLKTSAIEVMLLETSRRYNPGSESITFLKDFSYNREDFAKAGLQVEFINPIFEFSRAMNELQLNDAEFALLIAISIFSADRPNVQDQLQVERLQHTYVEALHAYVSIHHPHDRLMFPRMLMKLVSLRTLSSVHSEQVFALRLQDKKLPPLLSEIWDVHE

[2] = IV and oral DMPK cassette dose experiment; type: in vivo, C57Bl/6 mice; settings: for AUC(0-t) / Vd / clearance / half-life / Cmax / Tmax / bioavailability: male, C57Bl/6, mouse, plasma, 1 mg/kg; for bioavailability: F

SMILES | recruitment of NCOR peptide fragment to REV-ERBα (in words) (REV-ERBα) | BMAL1 Phase Delay [1] [h] | AUC(0-t) ([2]; iv) [ng·h/mL] | Vd ([2]; iv) [L/kg] | clearance ([2]; iv) [mL/min/kg] | half-life ([2]; iv) [min] | AUC(0-t) ([2]; po) [ng·h/mL] | Cmax ([2]; po) [ng/mL] | Tmax ([2]; po) [min] | bioavailability ([2]; po, 1 mg/Kg cassette, mice) [%] | LXRα Fold Sel. (LXRα) | IL-6 secretion / expression (IL-6) | ABCA1 levels (ABCA1) | further results
CC(C)(C)OC(=O)CN(Cc1ccc(Cl)cc1)Cc1ccc([N+](=O)[O-])s1 [Compound 1, reference compound] | induced recruitment of co-factor NCOR peptide fragment | 0 |  |  |  |  |  |  |  |  |  |  |  | IL-6 transcript expression (IL-6): significantly repressed IL-6; ABCA1 transcript expression (ABCA1): increased ABCA1 transcript expression
CCCCCNC(=O)N1CCC(CN(Cc2ccc(Cl)cc2)Cc2ccc([N+](=O)[O-])s2)C1 (stereo not drawn) [Compound 2, reference compound] | neither compounds 2 or 3 increased recruitment of the NCOR peptide fragment |  |  |  |  |  |  |  |  |  |  |  |  | IC50 (LXRα): 6.3 µM; inhibition at 20 µM [1]: 20%; IL-6 transcript expression (IL-6): significantly repressed IL-6; ABCA1 transcript expression (ABCA1): increased ABCA1 transcript expression
CCOC(=O)N1CCC(CN(Cc2ccc(Cl)cc2)Cc2ccc([N+](=O)[O-])s2)C1 (stereo not drawn) [Compound 3, reference compound] | neither compounds 2 or 3 increased recruitment of the NCOR peptide fragment |  | 365 | 1.6 | 45 | 33 | 7.93 | 7.41 | 30 | 2.2 |  |  |  | inhibition at 20 µM [1]: 14%
Cc1cc(Cl)ccc1CN(Cc1ccc(Cl)cc1)Cc1ccc([N+](=O)[O-])s1 [Compound 4, N-(4-chloro-2-methylbenzyl)-N-(4-chlorobenzyl)-1-(5-nitrothiophen-2-yl)methanamine hydrochloride salt] |  | 0 | 2540 | 0.3 | 6.67 | 99 | 594 | 180 | 120 |  | 1,259 fold | significant reduction of IL-6 secretion | no measurable effect on ABCA1 levels | effect on BMAL oscillation curve ([1]; synchronized U2OS cells): suppression and shift of the BMAL oscillation curve in a dose-dependent manner; F ([2]; Oral, 1 mg/Kg cassette, mice): 23.4%; half-life [2]: 120 min
O=[N+]([O-])c1ccc(CN(Cc2ccc(Cl)cc2)Cc2ccccc2F)s1 [Compound 6, N-(4-Chlorobenzyl)-N-(2-fluorobenzyl)-1-(5-nitrothiophen-2-yl)methanamine hydrochloride salt] |  | 0 |  |  |  |  |  |  |  |  |  |  |  | 
O=[N+]([O-])c1ccc(CN(Cc2ccc(F)cc2)Cc2cccnc2)s1 [Compound 10, N-(4-Fluorobenzyl)-1-(5-nitrothiophen-2-yl)-N-(pyridin-3-ylmethyl)methanamine hydrochloride salt] |  | 0 | 354 | 1.5 | 46.7 | 44.4 | 8.39 | 8.98 | 15 | 2.4 | > 250 fold | significant reduction of IL-6 secretion | no measurable effect on ABCA1 levels | 
N#Cc1ccc(CN(Cc2ccc(Cl)cc2)Cc2cccnc2)s1 [Compound 16, 5-(((4-Chloro-benzyl)(pyridin-3-ylmethyl)amino)methyl)thiophene-2-carbonitrile hydrochloride salt] |  | 0 | 361 | 1.8 | 46.7 | 76.2 | 10.2 | 9.14 | 15 | 3.5 | 100 fold | significant reduction of IL-6 secretion | no measurable effect on ABCA1 levels | 
Clc1ccc(CN(Cc2cccnc2)Cc2nccs2)cc1 [Compound 20, N-(4-Chlorobenzyl)-1-(pyridin-3-yl)-N-(thiazol-2-ylmethyl)methanamine] | complete loss of activity |  |  |  |  |  |  |  |  |  | <1 fold |  |  | 
Clc1ccc(CN(Cc2cccnc2)Cc2ncc[nH]2)cc1 [Compound 21, N-((1H-Imidazol-2-yl)methyl)-N-(4-chlorobenzyl)-1-(pyridin-3-yl)methanamine] | complete loss of activity |  |  |  |  |  |  |  |  |  |  |  |  | 
N#Cc1ccc(CN(Cc2cccnc2)Cc2ccc(F)c(F)c2)s1 [Compound 23, 5-(((3,4-Difluorobenzyl)(pyridin-3-ylmethyl)amino)methyl)thiophene-2-carbonitrile] |  |  | 375 | 1.4 | 43.3 | 44.4 | 9.39 | 9.94 | 15 | 3 |  | significant reduction of IL-6 secretion | no measurable effect on ABCA1 levels | 
N#Cc1ccc(CN(Cc2cccnc2)Cc2cc(F)ccc2F)s1 [Compound 25, 5-(((2,5-Difluorobenzyl)(pyridin-3-ylmethyl)amino)methyl)thiophene-2-carbonitrile] |  | 0 |  |  |  |  |  |  |  |  |  |  |  | 
N#Cc1ccc(CN(Cc2cccnc2)Cc2ccccc2F)s1 [Compound 26, 5-(((2-Fluorobenzyl)(pyridin-3-ylmethyl)amino)methyl)thiophene-2-carbonitrile] |  | 0 |  |  |  |  |  |  |  |  | <1 fold |  |  | 
C=CC1=C(C)c2cc3[n-]c(cc4[n-]c(cc5nc(cc1n2)C(C)=C5C=C)c(C)c4CCC(=O)O)c(CCC(=O)O)c3C.[Fe+2] [heme, reference compound] |  |  |  |  |  |  |  |  |  |  |  |  |  | BMAL-luciferase suppression ([1]; in-house U2OS reporter assay, single endpoint comparison): > 50%
